Measurements published in ChEMBL document CHEMBL1221280, “Discovery of achiral inhibitors of the hepatitis C virus NS3 protease based on 2(1H)-pyrazinones” (Bioorg Med Chem, 2010).

What was measured:
[1] = Inhibition of HCV NS3 protease by FRET assay; set-up: species or system Hepacivirus hominis
Outline: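 Full-length HCV NS3 (protease–helicase/NTPase) protein, protease activity read by FRET. Enzyme at 1 nM incubated 10 min at 30 °C in 50 mM HEPES pH 7.5, 10 mM DTT, 40% glycerol before measurement. Inhibitor Ki given with standard deviation. Wild type and the A156T and D168V variants were tested.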

[2] = target: NS3 protease (Hepatitis C virus subtype 1b, UniProt Q0ZMF1, A156T); test: Inhibition of HCV NS3 protease A156T mutant by FRET assay; set-up: species or system Hepacivirus hominis
Outline: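 Protease activity of full-length HCV NS3 (protease–helicase/NTPase) was measured by FRET. 1 nM enzyme was incubated 10 min at 30 °C in 50 mM HEPES pH 7.5, 10 mM DTT, 40% glycerol before read-out.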

Compound	Ki [1] [µM]	Ki [2] [µM]
C=C[C@@H]1C[C@]1(NC(=O)C(c1ccccc1)n1c(C)c(Cl)nc(NC(=O)OC(C)(C)C)c1=O)C(=O)NS(=O)(=O)C1CC1 (some centres undefined)	4.3	5.9
O=C(O)CNc1nc(Cl)c(Cc2ccccc2)n(CC(=O)Nc2ccccc2C(=O)NS(=O)(=O)c2ccc(C(F)(F)F)cc2)c1=O	1.5	2.5
O=C(O)CNc1nc(Cl)cn(C(C(=O)Nc2ccccc2C(=O)NS(=O)(=O)c2ccc(C(F)(F)F)cc2)c2ccccc2)c1=O (centres undefined)	2.3	1.8
C=C[C@@H]1C[C@]1(NC(=O)C(c1ccccc1)n1c(C)c(Cl)nc(NCCC(C)(C)C)c1=O)C(=O)NS(=O)(=O)C1CC1 (some centres undefined)	6.8	–
C=C[C@@H]1C[C@]1(NC(=O)C(c1ccccc1)n1c(C)c(Cl)nc(NCCN2CCOCC2)c1=O)C(=O)NS(=O)(=O)C1CC1 (some centres undefined)	11	–
Cc1c(Cl)nc(NC(=O)OC(C)(C)C)c(=O)n1C(C(=O)Nc1ccccc1C(=O)NS(=O)(=O)c1ccc(C(F)(F)F)cc1)c1ccccc1 (centres undefined)	3.8	1.5
C=C[C@@H]1C[C@]1(NC(=O)C(c1ccccc1)n1c(C)c(Cl)nc(NCC(=O)N(C)C)c1=O)C(=O)NS(=O)(=O)C1CC1 (some centres undefined)	28	–
Cc1c(Cl)nc(NCC(N)=O)c(=O)n1CC(=O)Nc1ccccc1C(=O)NS(=O)(=O)c1ccc(C(F)(F)F)cc1	18	–
O=C(O)CNc1nc(Cl)c(-c2ccccc2)n(CC(=O)Nc2ccccc2C(=O)NS(=O)(=O)c2ccc(C(F)(F)F)cc2)c1=O	3	5.6
C=C[C@@H]1C[C@]1(NC(=O)[C@H](NC(=O)[C@@H](NC(=O)OC(C)(C)C)C(C)(C)C)c1ccc(OC)cc1)C(=O)NS(=O)(=O)C1CC1	34	–

Now from value to molecule, other results behind:

Ki [1] [µM]	Compound	Ki [2] [µM]
10	C=C[C@@H]1C[C@]1(NC(=O)C(c1ccccc1)n1c(C)c(Cl)nc(NCC(=O)N2CCOCC2)c1=O)C(=O)NS(=O)(=O)C1CC1 (some centres undefined)	–
7.2	C=C[C@@H]1C[C@]1(NC(=O)C(c1ccc(OC)cc1)n1c(C)c(Cl)nc(NC(=O)OC(C)(C)C)c1=O)C(=O)NS(=O)(=O)C1CC1 (some centres undefined)	–
12	C=C[C@@H]1C[C@]1(NC(=O)C(c1ccccc1)n1c(C)c(Cl)nc(NCC(N)=O)c1=O)C(=O)NS(=O)(=O)C1CC1 (some centres undefined)	–
11	C=C[C@@H]1C[C@]1(NC(=O)C(c1ccccc1)n1c(C)c(Cl)nc(N)c1=O)C(=O)NS(=O)(=O)C1CC1 (some centres undefined)	–
11	C=C[C@@H]1C[C@]1(NC(=O)C(c1ccccc1)n1c(C)c(Cl)nc(NC(=O)OC(C)(C)C)c1=O)C(=O)O (stereo in doubt; 29a)	–
8.3	C=C[C@@H]1C[C@]1(NC(=O)C(c1ccccc1)n1c(C)c(Cl)nc(NCCc2ccccc2)c1=O)C(=O)NS(=O)(=O)C1CC1 (some centres undefined)	–
5.4	C=C[C@@H]1C[C@]1(NC(=O)[C@@H](NC(=O)[C@@H](NC(=O)OC(C)(C)C)C(C)(C)C)c1ccc(OC)cc1)C(=O)NS(=O)(=O)C1CC1	–
9.6	Cc1c(Cl)nc(NC(=O)OC(C)(C)C)c(=O)n1C(C(=O)N[C@@H](CC1CC1)C(=O)NS(=O)(=O)C1CC1)c1ccccc1 (some centres undefined)	–
13	C=C[C@@H]1C[C@]1(NC(=O)C(c1ccccc1)n1c(C)c(Cl)nc(NC(=O)OC(C)(C)C)c1=O)C(=O)O (stereo in doubt; 29b)	–
